Laboratory results published in ChEMBL document CHEMBL4680230, “Discovery of aryl-piperidine derivatives as potential antipsychotic agents using molecular hybridization strategy” (Eur J Med Chem, 2020).

Key:
D(2) dopamine receptor = D(2) dopamine receptor (Homo sapiens, UniProt P14416); experiment: Antagonist activity at human D2 receptor expressed in HEK293 cells incubated for 60 mins by Eu-cAMP tracer based LANCE ultra cAMP assay; format: cell-based
[1] = biological target: T1, 5-hydroxytryptamine receptor 1A (Homo sapiens, UniProt P08908); experiment: Agonist activity at human 5H1A receptor expressed in HEK293 cells incubated for 60 mins by Eu-cAMP tracer based LANCE ultra cAMP assay; format: functional, cell-based
T1 sequence (P08908 whole entry): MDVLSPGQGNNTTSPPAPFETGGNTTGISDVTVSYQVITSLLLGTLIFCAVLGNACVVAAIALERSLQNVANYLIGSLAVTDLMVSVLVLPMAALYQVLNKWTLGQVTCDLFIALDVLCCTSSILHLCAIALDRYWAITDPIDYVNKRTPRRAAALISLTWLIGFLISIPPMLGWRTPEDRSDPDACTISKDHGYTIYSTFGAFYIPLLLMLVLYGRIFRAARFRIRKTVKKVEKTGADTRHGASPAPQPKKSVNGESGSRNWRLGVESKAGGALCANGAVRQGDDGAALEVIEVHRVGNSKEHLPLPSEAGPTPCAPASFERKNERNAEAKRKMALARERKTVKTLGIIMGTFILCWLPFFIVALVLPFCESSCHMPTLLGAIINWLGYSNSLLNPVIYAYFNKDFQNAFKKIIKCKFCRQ
How it was run: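 Cell-based TR-FRET cAMP assay on human 5-HT1A receptor-expressing cells. Cells were collected in stimulation buffer, added to the compound, centrifuged briefly and incubated 60 min at room temperature. Eu-cAMP tracer and ULight-anti-cAMP were then added, followed by another 60 min at room temperature before reading. The reference agonist was 8-OH-DPAT. […] came from sigmoidal nonlinear regression.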

[2] = biological target: 5-hydroxytryptamine receptor 2A (Homo sapiens, UniProt P28223); experiment: Antagonist activity at human 5HT2A receptor expressed in CHO-K1 cells measured after 15 mins by FLIPR assay; format: cell-based
[3] = Half life in mouse liver microsomes measured after 60 mins in presence of NADPH by LC-MS/MS analysis; format: ADME, Microsome
How it was run: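 Mouse liver microsomes (20 mg/ml stock) were incubated with compound in 0.1 M PBS, pH 7.4, at 37 °C. Compound came from a 1 mM methanol stock, diluted in methanol/water. Reaction was started with NADPH (10 mM stock). Aliquots at 0, 5, 10, 20, 40 and 60 min were quenched in cold methanol and centrifuged at 4 °C. Supernatants were analysed by LC-MS/MS.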

[4] = AUC (0 to 24 hrs) in ICR mouse at 5 mg/kg, iv; format: ADME, organism-based; design: time < 24 hr, route intravenous, dose 5 mg/kg; conditions: in vivo
How it was run: (§1)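 Pharmacokinetics in ICR mice, n = 6 per group, after a single 5 mg/kg intravenous dose or a 25 mg/kg oral dose. Plasma exposure gave AUC over 0–24 h, t1/2, Cmax and Tmax. Oral bioavailability was derived from comparison of the two routes.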

[5] = Half life in ICR mouse at 5 mg/kg, iv; format: ADME, organism-based; conditions: in vivo; how it was run: as §1
[6] = AUC (0 to 24 hrs) in ICR mouse at 25 mg/kg, po; format: ADME, organism-based; design: time < 24 hr, route oral, dose 25 mg/kg; conditions: in vivo; how it was run: as §1
[7] = Half life in ICR mouse at 25 mg/kg, po; format: ADME, organism-based; conditions: in vivo; how it was run: as §1
[8] = Cmax in ICR mouse at 25 mg/kg, po; format: ADME, organism-based; design: route oral, dose 25 mg/kg; conditions: in vivo; how it was run: as §1
[9] = Tmax in ICR mouse at 25 mg/kg, po; format: ADME, organism-based; conditions: in vivo; how it was run: as §1
[10] = Oral bioavailability in ICR mouse at 25 mg/kg; format: ADME, organism-based; conditions: in vivo; how it was run: as §1
[11] = Plasma concentration in ICR mouse at 1 mg/kg, iv measured after 1 hr; format: ADME, organism-based
How it was run: (§2)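 Brain penetration in ICR mice, n = 3 per group, given 1 mg/kg intravenously. Plasma, cerebrospinal fluid and brain levels were measured at 1 h and 4 h post-dose. Kp is the brain-to-plasma concentration ratio.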

[12] = Drug concentration in ICR mouse cerebrospinal fluid at 1 mg/kg, iv measured after 1 hr; format: ADME, organism-based; conditions: read-out: Drug uptake; how it was run: as §2
[13] = Drug concentration in ICR mouse brain at 1 mg/kg, iv measured after 1 hr; format: ADME, organism-based; how it was run: as §2
[14] = Brain to plasma partition coefficient, Kp of compound in ICR mouse at 1 mg/kg, iv measured after 1 hr; format: ADME, organism-based; how it was run: as §2
[15] = Plasma concentration in ICR mouse at 1 mg/kg, iv measured after 4 hrs; format: ADME, organism-based; how it was run: as §2
[16] = Drug concentration in ICR mouse brain at 1 mg/kg, iv measured after 4 hrs; format: ADME, organism-based; how it was run: as §2
[17] = Brain to plasma partition coefficient, Kp of compound in ICR mouse at 1 mg/kg, iv measured after 4 hrs; format: ADME, organism-based; how it was run: as §2
[18] = biological target: T1, 5-hydroxytryptamine receptor 1A; experiment: Displacement of [3H]5-HT from recombinant 5HT1A receptor (unknown origin) expressed in CHO cell membrane measured after 50 mins by microbeta scintillation counting method; format: cell membranes
[19] = biological target: T1, 5-hydroxytryptamine receptor 1A; experiment: Agonist activity at recombinant 5HT1A receptor (unknown origin) expressed in CHO cell membrane assessed as [35S]GTPgammaS binding by liquid scintillation counting method; format: functional, cell membranes

Chain of D(2) dopamine receptor (P14416 whole entry): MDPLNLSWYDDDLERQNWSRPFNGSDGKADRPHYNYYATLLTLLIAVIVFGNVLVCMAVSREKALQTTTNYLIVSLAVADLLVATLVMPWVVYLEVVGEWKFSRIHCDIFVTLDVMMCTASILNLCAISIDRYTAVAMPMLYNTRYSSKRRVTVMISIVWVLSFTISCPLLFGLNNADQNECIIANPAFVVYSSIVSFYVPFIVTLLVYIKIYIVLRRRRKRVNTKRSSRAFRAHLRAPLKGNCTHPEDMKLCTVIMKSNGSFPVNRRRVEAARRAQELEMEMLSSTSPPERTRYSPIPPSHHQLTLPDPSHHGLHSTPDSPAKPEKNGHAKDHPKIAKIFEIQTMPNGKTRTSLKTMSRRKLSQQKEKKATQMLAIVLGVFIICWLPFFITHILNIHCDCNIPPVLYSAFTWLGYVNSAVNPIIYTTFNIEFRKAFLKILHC
Chain of 5-hydroxytryptamine receptor 2A (P28223 whole entry): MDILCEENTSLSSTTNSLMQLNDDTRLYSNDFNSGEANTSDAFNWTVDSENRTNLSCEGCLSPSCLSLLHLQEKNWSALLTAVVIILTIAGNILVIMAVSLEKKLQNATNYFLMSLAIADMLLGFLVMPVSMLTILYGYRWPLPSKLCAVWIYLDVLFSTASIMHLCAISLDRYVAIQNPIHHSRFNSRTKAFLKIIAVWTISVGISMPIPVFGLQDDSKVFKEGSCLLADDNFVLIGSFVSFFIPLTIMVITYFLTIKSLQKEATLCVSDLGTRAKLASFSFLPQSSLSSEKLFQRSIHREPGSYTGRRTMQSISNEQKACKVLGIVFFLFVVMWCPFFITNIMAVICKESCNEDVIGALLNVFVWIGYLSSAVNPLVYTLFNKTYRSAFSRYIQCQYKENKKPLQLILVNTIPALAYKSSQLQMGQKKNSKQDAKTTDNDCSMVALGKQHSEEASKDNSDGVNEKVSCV

Row | Compound | IC50 (D(2) dopamine receptor; read-out: IC50) [nM] | EC50 ([1]; read-out: EC50) [nM] | IC50 ([2]; read-out: IC50) [nM] | EC50 ([1]; hek293) | also measured
1 | CCCN(CCCN1CCN(c2cccc(Cl)c2Cl)CC1)C(=O)c1ccccc1 | 485 | 452 | 3250 |  | 
2 | O=S(=O)(c1ccc(C(F)(F)F)cc1)N(CCCN1CCC(c2noc3cc(F)ccc23)CC1)C1COC1 | 2.3 |  | 92.7 | Not Active | 
3 | N#Cc1ccc(S(=O)(=O)N(CCCN2CCC(c3noc4cc(F)ccc34)CC2)C2COC2)cc1 | 3.6 |  | 11.3 | Not Active | 
4 | O=C(c1ccccc1)N(CCCN1CCC(c2noc3cc(F)ccc23)CC1)C1COC1 | 156 |  | 18.8 | Not Active | half-life [3]: 173 min
5 | O=C(c1ccccc1)N(CCCN1CCC(c2noc3cc(F)ccc23)CC1)CC1CC1 |  |  | 40.8 | Not Active | half-life [3]: 6.9 min
6 | CC(C)N(CCCN1CCN(c2cccc(Cl)c2Cl)CC1)C(=O)c1ccccc1 | 528 | 46.1 | 2010 |  | 
7 | COc1ccccc1N1CCN(CCCN(CC2CC2)C(=O)c2ccccc2)CC1 |  |  |  | Not Active | IC50 ([2]; cho-k1): Not Active
8 | CCCN(CCCN1CCN(c2ccccn2)CC1)C(=O)c1ccccc1 | 6930 | 54.5 | 7550 |  | 
9 | O=S(=O)(c1ccc(Cl)cc1)N(CCCN1CCC(c2noc3cc(F)ccc23)CC1)C1COC1 | 2 |  | 34.6 | Not Active | 
10 | CCCN(CCCN1CCC(c2noc3cc(F)ccc23)CC1)C(=O)c1ccccc1 | 18.5 |  | 73.1 | Not Active | half-life [3]: 6.2 min
11 | O=S(=O)(c1ccccc1)N(CCCN1CCC(c2noc3cc(F)ccc23)CC1)C1COC1 | 1.9 |  | 9.3 | Not Active | 
12 | O=C(c1ccccc1)N(CCCN1CCN(c2cccc(Cl)c2Cl)CC1)CC1CC1 |  | 175 | 768 |  | 
13 | O=C(c1ccccc1)N(CCCN1CCN(c2ccccn2)CC1)C1COC1 |  | 374 |  |  | IC50 (D(2) dopamine receptor; hek293): Not Active; IC50 ([2]; cho-k1): Not Active
14 | COc1ccccc1N1CCN(CCCN(C(=O)c2ccccc2)C2COC2)CC1 | 3760 |  |  | Not Active | IC50 ([2]; cho-k1): Not Active
15 | O=C(c1ccccc1)N(CCCN1CCN(c2ccccn2)CC1)CC1CC1 |  | 24.9 | 7720 |  | IC50 (D(2) dopamine receptor; hek293): Not Active
16 | O=S(=O)(c1ccc(F)cc1)N(CCCN1CCC(c2noc3cc(F)ccc23)CC1)C1COC1 | 3 |  | 15.1 | Not Active | AUC(0-t) at 24 h [4]: 829 ng·h/mL; half-life [5]: 32.4 min; AUC(0-t) at 24 h [6]: 259 ng·h/mL; half-life [7]: 120 min; Cmax [8]: 142 ng/mL; Tmax [9]: 15 min; bioavailability [10]: 6.3%; concentration at 1 h [11]: 75.4 ng/mL; concentration at 1 h [12]: 2 ng/mL; concentration at 1 h [13]: 129 ng/g; Kp at 1 h [14]: 1.72; concentration at 4 h [15]: 2.7 ng/mL; concentration at 4 h [16]: 10.7 ng/g; Kp at 4 h [17]: 4.03
17 | COc1ccccc1N1CCN(CCCN(C(=O)c2ccccc2)C(C)C)CC1 |  |  |  | Not Active | IC50 ([2]; cho-k1): Not Active
18 | O=C(CN1CCN(CCCc2c[nH]c3ccc(F)cc23)CC1)N(c1ccccc1)C1CCCCC1 |  | 7 |  |  | Ki (D(2) dopamine receptor): 2160 nM; Ki [2]: 207 nM; Ki [18]: 51.9 nM; EC50 [19]: 7 nM
19 | CC(C)N(CCCN1CCC(c2noc3cc(F)ccc23)CC1)C(=O)c1ccccc1 | 59.3 |  | 11.6 | Not Active | half-life [3]: 31.5 min
20 | CC(C)N(CCCN1CCN(c2ccccn2)CC1)C(=O)c1ccccc1 |  | 22.8 |  |  | IC50 (D(2) dopamine receptor; hek293): Not Active; IC50 ([2]; cho-k1): Not Active
21 | O=C(c1ccccc1)N(CCCN1CCN(c2cccc(Cl)c2Cl)CC1)C1COC1 | 1880 | 583 | 2180 |  | 
